Calls of active or inactive are those of the source. The rule behind the calls is not given here.
Assays:
3T3-L1 [1] = test: Inhibition of triglyceride accumulation in mouse 3T3L1 cells after 3 days; format: functional, cell-based; settings: in the assay text read “after 6 days” for “after 3 days”
Method in brief: (§1)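 3T3-L1 preadipocytes differentiated from 2 days post-confluence: 3 days in DMEM/10% FBS with insulin, dexamethasone, 0.5 mM IBMX and biotin, then 3 days with insulin only. Compounds in DMSO (0.1% DMSO vehicle) given on days 0 and 3. Berberine as positive control. Cells washed in ice-cold PBS and lysed; triglyceride measured with a commercial kit. Reported as TG relative to […] cells, mean ± SD of three independent experiments.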

3T3-L1 [2] = test: Inhibition of triglyceride accumulation in mouse 3T3L1 cells at 1 to 10 uM after 6 days by ORO staining-based microscopic method; format: functional, cell-based
Method in brief: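 Differentiating 3T3-L1 cells received compounds in DMSO with the differentiation cocktail over 6 days, with 0.1% DMSO vehicle and berberine control. On day 6, cells fixed 1 h in 10% formaldehyde/PBS at room temperature and stained 30 min with fresh Oil Red O. After water washes, they were imaged at 10× magnification under constant light settings. Undifferentiated cells served as reference.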

[3] = Cytotoxicity against HEK293T cells after 24 hrs by MTT assay; format: cell-based, HEK-293T; settings: human
Method in brief: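 HEK293T seeded 5000/well, grown overnight, then exposed to a range of compound concentrations for 24 h with 0.5% DMSO vehicle. MTT (0.05 mg/well) added for 4 h, formazan dissolved in DMSO, absorbance read at 492 nm after 20 min shaking. Percentage computed as (A experiment − A blank)/(A control − A blank).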

3T3-L1 [4] = test: Downregulation of PPARgamma protein expression in mouse 3T3L1 cells at 10 uM after 3 days by Western blotting method; format: functional, cell-based
Method in brief: (§2)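 3T3-L1 lysates were made in NP-40/deoxycholate/SDS buffer with protease and phosphatase inhibitors, then transferred to membranes. Membranes were blocked 2 h in 5% skim milk/TBST and probed with antibodies to phospho-Thr172 and total AMPKα, phospho-Ser79 and total ACC, SIRT1, PPARγ, SREBP-1c and FABP4. Detection was by ECL, with densitometry normalized to α-tubulin. Mean ± SD of 3 independent experiments.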

Mus musculus [5] = species on record: Mus musculus; test: Induction of AMPKalpha phosphorylation in mouse 3T3L1 cells at 10 uM after 3 days by Western blotting method relative to control; format: cell-based; method in brief: as §2
3T3-L1 [6] = test: Downregulation of PPARgamma mRNA expression in mouse 3T3L1 cells at 10 uM after 3 days by RT-qPCR method; format: functional, cell-based
3T3-L1 [7] = test: Upregulation of SIRT1 mRNA expression in mouse 3T3L1 cells at 10 uM after 3 days by qRT-PCR method; format: functional, cell-based
3T3-L1 [8] = test: Effect on AMPKalpha mRNA expression in mouse 3T3L1 cells at 10 uM after 3 days by qRT-PCR method; format: functional, cell-based
Method in brief: (§3)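 Compounds were added to 3T3-L1 cells during cocktail-induced differentiation. Total RNA was extracted with RNAiso plus, and 1 µg was reverse-transcribed before real-time qPCR. Mouse primers were used for AMPK, ACC, SREBP-1c and FABP4. Mean ± SD of 3 independent experiments versus vehicle.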

3T3-L1 [9] = test: Downregulation of FABP4 protein expression in mouse 3T3L1 cells at 10 uM after 3 days by Western blotting method; format: functional, cell-based; method in brief: as §2
3T3-L1 [10] = test: Upregulation of SIRT1 protein expression in mouse 3T3L1 cells at 10 uM after 3 days by Western blotting method; format: functional, cell-based; method in brief: as §2
3T3-L1 [11] = test: Downregulation of FABP4 mRNA expression in mouse 3T3L1 cells at 10 uM after 3 days by RT-qPCR method; format: functional, cell-based; method in brief: as §3
Mus musculus [12] = species on record: Mus musculus; test: Induction of AMPKalpha phosphorylation in mouse 3T3L1 cells assessed as increase in ACC phosphorylation at 10 uM after 3 days by Western blotting method relative to control; format: cell-based; method in brief: as §2
3T3-L1 [13] = test: Downregulation of SREBP-1c mRNA expression in mouse 3T3L1 cells at 10 uM after 3 days by RT-qPCR method; format: functional, cell-based; method in brief: as §3
3T3-L1 [14] = test: Downregulation of SREBP-1c protein expression in mouse 3T3L1 cells at 10 uM after 3 days by Western blotting method; format: functional, cell-based; method in brief: as §2
3T3-L1 [15] = test: Effect on ACC mRNA expression in mouse 3T3L1 cells at 10 uM after 3 days by qRT-PCR method; format: functional, cell-based; method in brief: as §3
3T3-L1 [16] = test: Inhibition of triglyceride accumulation in mouse 3T3L1 cells at 10 uM after 3 days relative to control; format: functional; settings: 3T3-L1, 72 h; method in brief: as §1

## O=c1cc(O)cc(/C=C/c2ccco2)[nH]1
3T3-L1 [1]
  inhibition: Dose-dependent effect

## COc1ccc2cc3[n+](cc2c1OC)CCc1cc2c(cc1-3)OCO2
3T3-L1 [2]
  inhibition: Active

## Oc1ccc(/C=C/c2cc(O)cc(O)c2)cc1 [RESVERATROL]
[3]
  CC50 at 24 h: 22.8 µM
3T3-L1 [2]
  inhibition: Active

## Cc1ccc(/C=C/c2cc(O)cc(=O)[nH]2)o1
3T3-L1 [4]
  Activity: Active
Mus musculus [5]
  fold change (FC): 3.1
3T3-L1 [6]
  Activity: Active
3T3-L1 [7]
  Activity: Active
3T3-L1 [8]
  Activity: inactive
3T3-L1 [9]
  Activity: Active
3T3-L1 [1]
  inhibition: Dose-dependent effect
3T3-L1 [10]
  Activity: Active
3T3-L1 [11]
  Activity: Active
[3]
  CC50 at 24 h: > 1000 µM
Mus musculus [12]
  fold change (FC): 4.12
3T3-L1 [13]
  Activity: Active
3T3-L1 [14]
  Activity: Active
3T3-L1 [15]
  Activity: inactive
3T3-L1 [2]
  inhibition: Active

## O=c1cc(O)cc(/C=C/c2ccccc2)[nH]1
3T3-L1 [1]
  inhibition: Dose-dependent effect

## O=c1cc(O)cc(/C=C/C2CCCCC2)[nH]1
Mus musculus [5]
  fold change (FC): 3.45
3T3-L1 [6]
  Activity: Active
3T3-L1 [7]
  Activity: Active
3T3-L1 [8]
  Activity: inactive
3T3-L1 [1]
  inhibition: Dose-dependent effect
3T3-L1 [10]
  Activity: Active
3T3-L1 [11]
  Activity: Active
[3]
  CC50 at 24 h: 13.8 µM
Mus musculus [12]
  fold change (FC): 2.98
3T3-L1 [13]
  Activity: Active
3T3-L1 [16]
  inhibition at 10 µM: 78.4%
3T3-L1 [15]
  Activity: inactive
3T3-L1 [2]
  inhibition: Active

## O=c1cc(O)cc(/C=C/c2ccccc2Cl)[nH]1
3T3-L1 [1]
  inhibition: Dose-dependent effect

## O=c1cc(O)cc(/C=C/c2cccs2)[nH]1
3T3-L1 [1]
  inhibition: Dose-dependent effect

Source: ChEMBL document CHEMBL4251571, “Design, syntheses and lipid accumulation inhibitory activities of novel resveratrol mimics” (Eur J Med Chem, 2018)
